# GRIN3A LBD mod = NR3A (human) ligand-binding domain modulation. NR3A LBD differential scanning fluorimetry, Tm shift; 0% = protein alone, 100% = glycine-bound protein. Tm shift relative to glycine control, % at 25 µM. hit rate 2.5% among 340,000. AID 1259313;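 active = melting temperature shift of at least 10% of the positive control shift, at one fixed dose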
# EBI2 antag = antagonists of human EBI2 receptor; P32249; EBI2 beta-arrestin recruitment, luminescence, 7a,25-OHC stimulated; inhibition, % at 5 µM; hit rate 0.81% among 360,000; in the data active = inhibition above about 38%;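 also: enzyme fragment complementation signal reports receptor beta-arrestin coupling in cells; 0% = agonist plus DMSO wells and 100% = wells without agonist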
# Target sequence (P32249 whole entry, looked up, the tested form may be a part): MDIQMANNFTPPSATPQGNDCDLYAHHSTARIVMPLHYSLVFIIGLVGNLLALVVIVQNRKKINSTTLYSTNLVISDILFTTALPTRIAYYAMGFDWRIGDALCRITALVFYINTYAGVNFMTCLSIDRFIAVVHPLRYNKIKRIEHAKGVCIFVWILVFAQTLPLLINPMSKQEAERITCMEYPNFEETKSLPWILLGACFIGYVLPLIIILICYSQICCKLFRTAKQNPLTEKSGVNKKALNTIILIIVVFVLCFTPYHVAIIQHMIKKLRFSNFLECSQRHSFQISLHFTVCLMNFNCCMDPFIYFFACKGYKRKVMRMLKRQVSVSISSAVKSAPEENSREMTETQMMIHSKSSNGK
# MPTP block = inhibitors of mitochondrial permeability transition pore. isolated mouse mitochondria, Ca2+ swelling absorbance, 30 min. inhibition, % at 10 µM. hit rate 1.4% among 360,000. AID 602449;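 active = inhibition of 50% or more, scaled per plate between neutral and stimulator controls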;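 also: 0% = DMSO wells given calcium and 100% = 1 mM EGTA wells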
# SENP1 FRET inh = SENP1 (human) catalytic domain inhibition | hit rate 0.21% among 360,000 | inhibition, % at 10 µM | recombinant SENP1 catalytic domain, CyPet-SUMO1-YPet FRET cleavage | Q9P0U3 | AID 624204;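 active = inhibition at least 30% at 10 µM, raw YFP signal under a set limit, fluorescence ratio 0.5 to 1.5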;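 also: 0% = enzyme with DMSO and 100% = no enzyme wells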
#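 System: Recombinant human SENP1 catalytic domain, His6-tagged | Incubation: Enzyme reaction for 50 min at room temperature, dark | Medium: Tris pH 8 with BME, BSA, NP40 and catalase | Also added: 25 nM SUMO1 FRET substrate | Compound: 10 µM single point, 0.5% DMSO | Measured by: FRET fluorescence in CFP and YFP emission channels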
# Rh123 counter = membrane potential counter-screen of mitochondrial pore inhibitors; shares compounds with MPTP block; isolated mitochondria, Rhodamine 123 fluorescence; inhibition, % at 10 µM; hit rate 78% among 5,000; AID 624504; in the data active = inhibition above about 22%;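 also: 0% = DMSO vehicle and 100% = positive control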
# MPTP swell DR = dose response confirmation of mitochondrial permeability transition pore inhibitors; shares compounds with MPTP block; isolated mitochondria swelling, absorbance; IC50, µM; hit rate 58% among 780; AID 651561; in the data active = IC50 below about 20 µM
# MPTP cs DR = MPTP inhibitor counter-screen activity, dose response. shares compounds with MPTP block. hit rate 49% among 780. AID 651564. isolated mitochondria counterscreen, fluorescence read-out. IC50, µM; in the data active = IC50 below about 80 µM
# * hit, by the source's call; i = inactive; / = not tested or not shown; ! = a repeat was not active. A selection: hits, their analogues and other compounds. The true share with any hit is near 4.4%.
SMILES,GRIN3A LBD mod,EBI2 antag,MPTP block,SENP1 FRET inh,Rh123 counter,others
COc1ccc(-c2cn(Cc3ccc4c(c3)C(=O)c3ccccc3C4=O)nn2)cc1,-3,-11,3,-1,/,
COc1ccc(NC(=O)CN(C)CC(=O)NCc2ccc(C)cc2)cc1,1,3,1,0,/,
CCOC(=O)c1sc(NC(=O)Nc2ccc(Cl)cc2)nc1C,28*,23,97*,1,67*,
COc1cc(NC(=O)c2cc(-c3cccc(O)c3)on2)cc(OC)c1OC,-10,-2,110*,-2,14,MPTP swell DR=2.6*;MPTP cs DR=>80
Cc1nc2scc(-c3cccs3)c2c(=O)[nH]1,2,13,-4,-1,/,
CCOC(=O)C1=CCN(S(=O)(=O)c2ccccc2F)C1c1cccc(C)c1 (stereo not drawn),/,-16,1,5,/,
O=C(c1ccc(N2CCCCC2)c([N+](=O)[O-])c1)N1CCN(c2ccccn2)CC1,-1,0,2,4,/,
COC(=O)C1=C(C)N(Cc2ccccc2)C(=NCc2cccc(Cl)c2)N[C@H]1c1cccc(F)c1,-25,1,86*,-4,-9,
O=c1[nH]nc(-c2ccc(NCCO)c([N+](=O)[O-])c2)c2ccccc12,-1,4,0,2,/,
O=C(Nc1nc2ccccc2s1)C1CCN(S(=O)(=O)c2cc([N+](=O)[O-])ccc2Cl)CC1,4,7,95*,-1,77*,
Cc1n[nH]c(C)c1CCCCOc1ccccc1[N+](=O)[O-],-1,0,85*,0,74*,
Clc1ccc(N/N=C/c2ccncc2)cc1Cl,12*,6,70*,0,56*,
Cc1ccc(-c2[nH]ncc2/C=N/n2c(COc3ccccc3)nc3ccccc3c2=O)cc1,-1,-9,-1,2,/,
Cc1ccc(Nc2nc3nonc3[nH]c2=O)cc1C,-6,-14,69*,-4,102*,
CCCC(c1nnnn1Cc1ccc(OC)cc1)N1CCN(c2ccccc2)CC1 (stereo not drawn),-1,16,-1,1,/,
COc1ccc(Cl)cc1NC(=S)NCCC(c1ccccc1)c1ccccc1,18*,17,67*,3,91*,
O=C(Nc1ccc(F)cc1)Nc1csc2ccccc12,34*,3,75*,0,91*,
O=C(Nc1ccncc1)c1ccc(Cl)c(S(=O)(=O)N2CCc3ccccc32)c1,/,3,58*,1,91*,
CC(=O)Nc1ccc2c(c1)nc(CCN1CCN(c3ccccn3)CC1)n2C,-2,-8,0,2,/,
Oc1ccccc1C=NNC(=S)Nc1ccc(F)cc1,14*,-8,63*,-48,71*,
Clc1ccc(/C=C/c2nc3ccccc3[nH]2)cc1,13*,24,80*,-32,85*,
CN1C(=O)NC(c2cccc(F)c2)C2=C1CC(C)(C)CC2=O (stereo not drawn),-1,0,0,-2,/,
Oc1cccc(NC(=S)Nc2cccnc2)c1,-16,-4,-1,1,/,
COCc1ccc(C(=O)N2CCCC(Nc3ccc4c(c3)OCCO4)C2)o1 (stereo not drawn),-1,7,1,0,/,
C(=N\n1cnnc1)/c1ccc(OCc2ccccc2)cc1,-2,-8,-1,1,/,
SMILES,GRIN3A LBD mod,EBI2 antag,MPTP block,SENP1 FRET inh,Rh123 counter,others
O=C(CCn1ccnc1)Nc1nc2ccccc2[nH]1,0,10,2,4,/,
CCOC(=O)c1ccc(N2C(=O)CC(C)(CC)CC2=O)cc1,1,10,0,2,/,
c1ccc2sc(NC3=NCN(C4CCCCCC4)CN3)nc2c1,0,-10,95*,1,20,
CC(C)(C)OC(=O)N1CCC(NC(=O)c2[nH]cnc2C(=O)Nc2ccccc2)CC1,-11,-1,0,-1,/,
COc1ccccc1OCCNC(=O)Nc1ccc(Br)cc1,-4,15,85*,0,82*,
CCN(CC)CCCNC(=O)C(C)n1nc(C)c2sc3ccccc3c2c1=O (stereo not drawn),2,7,1,3,/,
Cc1cccc(C)c1NC(=O)CN(C)C(=O)CC1OC(=O)c2ccccc21 (stereo not drawn),-1,1,-1,1,/,

# Assay outcomes deposited in PubChem by Sanford-Burnham Center for Chemical Genomics.
